For assay [1], the species on record is Cavia porcellus. In words: Irreversible antagonistic potency in guinea pig ileal longitudinal muscle (GPI). In kind it is functional. Conditions: Muscle tissue.
The species named for assay [2] is Cavia porcellus. In words: Irreversible antagonism to nalorphine was evaluated after 30 min incubation of GPI with the compound at 200 nM conc. In kind it is functional. Put shortly:
(§1)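 Guinea pig ileal longitudinal muscle was incubated with compound at the stated concentrations for 30 min, then washed 20 times. […] Result is the agonist IC50 after treatment divided by the control agonist IC50 in the same preparation.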

Assay [3] is filed under the species Cavia porcellus. In words: Irreversible antagonism to morphine was evaluated after 30 min incubation of GPI with the compound at 20 nM conc. In kind it is functional. Put shortly: as §1
The species entered for assay [4] is Cavia porcellus. The assay is described as follows: Agonistic potency on the guinea pig ileal longitudinal muscle (GPI) relative to morphine. In kind it is functional, Muscle tissue. The procedure, abridged: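 Isolated guinea pig ileal longitudinal muscle was prepared by the Rang method. […] Only inhibition of contraction greater than 80% was counted.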
For assay [5], the species on record is Cavia porcellus. In words: Irreversible antagonism to morphine was evaluated after 30 min incubation of GPI with the compound at 200 nM conc. The assay is classed as functional. The procedure, abridged: as §1
For assay [6], the species on record is Cavia porcellus. In words: Irreversible antagonism to nalorphine was evaluated after 30 min incubation of GPI with the compound at 20 nM conc. The assay is classed as functional. Put shortly:
as §1

The species named for assay [7] is Mus musculus. The assay is described as follows: Antagonist potency relative to DADLE at 200 nM concentration. The assay is classed as functional. The procedure, abridged: (§2)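 Mouse vas deferens (Henderson method) was pretreated with compound for 30 min, then washed 20 times. […] Result is the agonist IC50 after treatment divided by the control IC50 in the same tissue. Where the agonist fell short of a full (>70%) response, an IC30 ratio was estimated from the plotted curves.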

The species named for assay [8] is Mus musculus. The assay is described as follows: Antagonist potency relative to morphine at 200 nM concentration. The assay is classed as functional. Put shortly:
as §2

Assay [9] is filed under the species Mus musculus. The assay is described as follows: (§3) Agonist activity measured on mouse vas deferens (MVD). The assay is classed as functional.
The species entered for assay [10] is Cavia porcellus. The assay is described as follows: Irreversible antagonism to ethylketazocine (EK) was evaluated after 30 min incubation of GPI with the compound at 200 nM conc. In kind it is functional. Put shortly:
as §1

The species named for assay [11] is Mus musculus. In words: Percent of maximum inhibition of contraction of mouse vas deferens (MVD). In kind it is functional.
The species named for assay [12] is Cavia porcellus. In words: Irreversible antagonism to ethylketazocine (EK) was evaluated after 30 min incubation of GPI with the compound at 20 nM conc. In kind it is functional. Put shortly: as §1
Assay [13] is filed under the species Cavia porcellus. In words: Irreversible antagonism to morphine was evaluated after 30 min incubation of GPI with the compound at 1000 nM conc. The assay is classed as functional. Put shortly: as §1
Assay [14] is filed under the species Cavia porcellus. In words: Irreversible antagonism to ethylketazocine (EK) was evaluated after 30 min incubation of GPI with the compound at 1000 nM conc. In kind it is functional. Put shortly:
as §1

The species entered for assay [15] is Mus musculus. In words: Antagonist potency relative to DADLE at 100 nM concentration. The assay is classed as functional. The procedure, abridged: as §2
For assay [16], the species on record is Mus musculus. In words: Antagonist potency relative to morphine at 100 nM concentration. The assay is classed as functional. Put shortly:
as §2

The species entered for assay [17] is Cavia porcellus. The assay is described as follows: Agonistic activity on the guinea pig ileal longitudinal muscle (GPI) relative to morphine at a dose of 1 uM. In kind it is functional, Muscle tissue.
The species entered for assay [18] is Mus musculus. The assay is described as §3. In kind it is functional, organism-based.
Assay [19] is filed under the species Cavia porcellus. In words: Irreversible antagonism to ethylketazocine (EK) was evaluated after 30 min incubation of GPI with the compound at 500 nM conc. The assay is classed as functional. The procedure, abridged: as §1
The species named for assay [20] is Mus musculus. The assay is described as follows: Antagonist potency relative to DADLE at 20 nM concentration. In kind it is functional. The procedure, abridged:
as §2

The species named for assay [21] is Mus musculus. In words: Antagonist potency relative to morphine at 20 nM concentration. The assay is classed as functional. Put shortly:
as §2

For assay [22], the species on record is Cavia porcellus. The assay is described as follows: Irreversible antagonism to morphine was evaluated after 30 min incubation of GPI with the compound at 500 nM conc. The assay is classed as functional. Put shortly: as §1
Assay [23] is filed under the species Mus musculus. The assay is described as follows: Irreversible antagonistic potency in mouse vas deferens (MVD). In kind it is functional. The procedure, abridged:
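Mouse vas deferens (Henderson method) was pretreated with compound for 30 min, then washed 20 times. Where the agonist fell short of a full (>70%) response, an IC30 ratio was estimated from the plotted curves.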

A word on the IC50: it is the concentration that inhibits the measured activity by half. Read a low IC50 as greater potency. On to `C=CCN1CC[C@]23c4c5ccc(O)c4O[C@H]2[C@@H](O)C=C[C@H]3[C@H]1C5` [NALORPHINE], for which the IC50 in the assay listed under Cavia porcellus [1] was 0.0513 µM.

For `COC(=O)/C=C\C(=O)N[C@@H]1CC[C@@]2(O)C3Cc4ccc(O)c5c4C2(CCN3CC2CC2)[C@H]1O5` (stereo partly specified), the IC50 ratio is on record as 0.6 in the assay filed under Cavia porcellus [2]; 1.5 in the assay listed under Cavia porcellus [3]; 1.1 in the assay listed under Cavia porcellus [4]; 0.63 in the assay listed under Cavia porcellus [5]; 1 in the assay listed under Cavia porcellus [6].

The IC30 is the concentration at which the effect reaches the 30% level. Higher therefore signals weaker potency. Take `COC(=O)/C=C/C(=O)N[C@H]1CC[C@@]2(O)[C@H]3Cc4ccc(O)c5c4[C@@]2(CCN3CC2CC2)[C@H]1O5`: the IC50 ratio in the assay filed under Mus musculus [7] is reported as 0.37; in the assay listed under Mus musculus [8] it was 0.52; in the assay listed under Cavia porcellus [3], 1.2; in the assay listed under Cavia porcellus [4], 7.3; in the assay filed under Cavia porcellus [10], 0.86; in the assay filed under Cavia porcellus [5] it was 0.87. In addition, the IC50 ratio in the assay listed under Cavia porcellus [6] stood at 0.92. This compound returned an IC30 in the assay listed under Mus musculus [9] of 0.08 µM. The compound also showed a max inhibition in the assay listed under Mus musculus [11] of 60%.

As for `COC(=O)/C=C/C(=O)N[C@@H]1CC[C@@]2(O)[C@H]3Cc4ccc(O)c5c4[C@@]2(CCN3CC2CC2)[C@H]1O5`, the IC50 ratio was 1.1 in the assay filed under Mus musculus [7]; 1 in the assay filed under Cavia porcellus [12]; 10.6 in the assay listed under Mus musculus [8]; 6 in the assay filed under Cavia porcellus [3]; 18.8 in the assay listed under Cavia porcellus [13]; 5 in the assay filed under Cavia porcellus [4]. Further, the IC50 ratio in the assay filed under Cavia porcellus [10] is reported as 1.2; in the assay listed under Cavia porcellus [14] it was 1.3; in the assay filed under Mus musculus [15], 1.8; in the assay listed under Mus musculus [16], 3.9.

Consider `O=C(CI)N[C@@H]1CCC2(O)C3Cc4ccc(O)c5c4C2(CCN3CC2CC2)[C@H]1O5` (stereo partly specified), for which the IC50 ratio in the assay filed under Mus musculus [7] was 1.8; in the assay listed under Mus musculus [8], 20; in the assay filed under Cavia porcellus [2] it was 1.2; in the assay filed under Cavia porcellus [3], 2.4; in the assay filed under Cavia porcellus [14] it was 0.7; in the assay listed under Cavia porcellus [5], 2.1. The IC50 ratio in the assay listed under Cavia porcellus [6] is 1.2. In addition, in the assay listed under Cavia porcellus [17], the max inhibition is 55%. Moreover, in the assay filed under Mus musculus [18], the half-maximal inhibitory concentration (IC50) is more than 1 µM.

Consider `O=C(CI)N[C@H]1CCC2(O)C3Cc4ccc(O)c5c4C2(CCN3CC2CC2)[C@H]1O5` (stereo partly specified), for which the IC50 ratio is 1.2 in the assay filed under Mus musculus [7]; 2.5 in the assay filed under Mus musculus [8]; 0.87 in the assay filed under Cavia porcellus [2]; 0.97 in the assay filed under Cavia porcellus [3]; 0.49 in the assay listed under Cavia porcellus [4]; 1.1 in the assay listed under Cavia porcellus [5]. In addition, in the assay listed under Cavia porcellus [6], the IC50 ratio is on record as 1.2. In addition, the IC30 in the assay listed under Mus musculus [9] turned out to be 0.2 µM. In the assay filed under Mus musculus [11], this compound had a max inhibition of 60%.

With `Oc1ccc2c3c1O[C@H]1[C@@H](N=C=S)CC[C@@]4(O)C(C2)N(CC2CC2)CCC314` (stereo partly specified), the IC50 ratio in the assay listed under Mus musculus [7] amounted to 6.6; in the assay listed under Cavia porcellus [12], 0.8; in the assay listed under Mus musculus [8], 10.7; in the assay listed under Cavia porcellus [2] it was 1.2; in the assay listed under Cavia porcellus [3] it was 2.1; in the assay listed under Cavia porcellus [4] it was 9.6. The IC50 ratio in the assay filed under Cavia porcellus [19] came to 1.4; in the assay filed under Cavia porcellus [5] it was 2.4; in the assay listed under Mus musculus [20] it was 1.2; in the assay filed under Mus musculus [21], 3.1; in the assay filed under Cavia porcellus [22], 2.3. In addition, in the assay filed under Mus musculus [9], the IC30 was found to be 0.1 µM. This compound had a max inhibition in the assay filed under Mus musculus [11] of 45%.

For the compound `CCC(=O)N[C@@H]1CCC2(O)C3Cc4ccc(O)c5c4C2(CCN3CC2CC2)[C@H]1O5` (stereo partly specified), the IC50 ratio in the assay listed under Cavia porcellus [2] came out at 0.85; in the assay filed under Cavia porcellus [3], 1.3; in the assay filed under Cavia porcellus [4], 0.81; in the assay filed under Cavia porcellus [5], 1.5; in the assay filed under Cavia porcellus [6], 1.

As for `CC(C)C[C@@H](NC(=O)[C@H](Cc1ccccc1)NC(=O)CNC(=O)[C@@H](C)NC(=O)[C@@H](N)Cc1ccc(O)cc1)C(=O)O` [DADLE], 0.000357 µM corresponded to half-maximal inhibition in the assay listed under Mus musculus [23] (IC50).

`CCC(=O)N[C@H]1CCC2(O)C3Cc4ccc(O)c5c4C2(CCN3CC2CC2)[C@H]1O5` (stereo partly specified): the IC50 ratio in the assay listed under Cavia porcellus [2] is recorded as 0.9; in the assay filed under Cavia porcellus [3], 1.1; in the assay listed under Cavia porcellus [4], 2.9; in the assay listed under Cavia porcellus [5], 1; in the assay filed under Cavia porcellus [6], 0.7.

In the case of `COC(=O)/C=C\C(=O)N[C@H]1CC[C@@]2(O)C3Cc4ccc(O)c5c4C2(CCN3CC2CC2)[C@H]1O5` (stereo partly specified), the IC50 ratio in the assay listed under Cavia porcellus [2] is 0.98; in the assay listed under Cavia porcellus [3] it was 0.95; in the assay filed under Cavia porcellus [4], 0.8; in the assay filed under Cavia porcellus [5] it was 1.1; in the assay listed under Cavia porcellus [6] it was 0.49.

In the case of `C=CC(=O)N[C@@H]1CCC2(O)C3Cc4ccc(O)c5c4C2(CCN3CC2CC2)[C@H]1O5` (stereo partly specified), the max inhibition in the assay listed under Cavia porcellus [17] is reported as 40%. In addition, the IC50 ratio in the assay filed under Cavia porcellus [2] is 1.4; in the assay listed under Cavia porcellus [3], 1.9; in the assay filed under Cavia porcellus [13], 2.9; in the assay filed under Cavia porcellus [14], 1.5; in the assay filed under Cavia porcellus [5] it was 4.2; in the assay filed under Cavia porcellus [6], 1.1.

For `C=CC(=O)N[C@H]1CCC2(O)C3Cc4ccc(O)c5c4C2(CCN3CC2CC2)[C@H]1O5` (stereo partly specified), the IC50 ratio in the assay filed under Cavia porcellus [2] was determined as 0.8; in the assay listed under Cavia porcellus [3], 1.2; in the assay listed under Cavia porcellus [4], 1.5; in the assay filed under Cavia porcellus [5], 1.2; in the assay listed under Cavia porcellus [6] it was 0.78.

In the case of `CCOc1ccc2c(c1)C1(C)CCN(CC3CC3)C(C2=O)C1C` (stereo unspecified) [ETHYLKETAZOCINE], half-maximal inhibition in the assay filed under Cavia porcellus [1] (IC50) was put at 0.000973 µM. That is a sub-nanomolar value.

Take `Oc1ccc2c3c1O[C@H]1[C@H](N=C=S)CC[C@@]4(O)C(C2)N(CC2CC2)CCC314` (stereo partly specified): the IC50 ratio came to 6.9 in the assay filed under Mus musculus [7]; 120 in the assay filed under Mus musculus [8]; 1.4 in the assay filed under Cavia porcellus [2]; 6.9 in the assay listed under Cavia porcellus [3]; 1.9 in the assay listed under Cavia porcellus [4]; 14.9 in the assay filed under Cavia porcellus [5]. The IC50 ratio in the assay filed under Mus musculus [20] is 1.8; in the assay listed under Mus musculus [21] it was 13.8; in the assay listed under Cavia porcellus [6], 1.5. Besides, the IC30 in the assay filed under Mus musculus [9] worked out at 0.1 µM. For the same compound, the max inhibition in the assay filed under Mus musculus [11] is recorded as 43%.

(Values after ChEMBL document CHEMBL1122279, “Importance of C-6 chirality in conferring irreversible opioid antagonism to naltrexone-derived affinity labels” (J Med Chem, 1983).)
